In ChEMBL document CHEMBL2424563, “Semisynthesis of mallotus B from rottlerin: evaluation of cytotoxicity and apoptosis-inducing activity” (J Nat Prod, 2013):
The source made the active and inactive calls. No cut-off for these calls is given here.

Key:
HL-60 [1] = assay: Cell cycle arrest in human HL60 cells assessed as accumulation at S phase at 40 uM after 24 hrs by propidium iodide staining-based FACS flow cytometric analysis (reference value: 54%); assay type: functional
How it was run: (§1)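 HL-60 cells seeded at 0.44 × 10^6/mL and exposed to 10, 20, 30 or 40 μM for 24 h. Cells were pelleted at 400g, washed in ice-cold PBS and fixed overnight in ice-cold 70% ethanol at 4 °C. They were treated with RNase (0.2 mg/mL) for 1 h at 37 °C, then stained with PI (10 μg/mL) for 30 min in the dark. Flow cytometry collected 10 000 events (FL2-A vs FL2-W). Sub-G0, G1, S and G2 fractions were fitted by modelling software.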

HepG2 = assay: Cytotoxicity against human HepG2 cells after 48 hrs by MTT assay; assay type: functional, cell-based; conditions: HepG2, 48 h
How it was run: (§2)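 Cell lines from NCI, grown in RPMI1640 or MEM with 10% heat-inactivated FBS at 37 °C under 5% CO2. Seeded at 6000 cells/well overnight, then exposed to 1, 10, 30, 50 and 100 μM for 48 h. MTT (2.5 mg/mL) added for 3 h, formazan dissolved in DMSO, OD read at 540 nm (ref 620 nm). Growth taken as treated vs untreated absorbance, giving IC50.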

HL-60 [2] = assay: Cell cycle arrest in human HL60 cells assessed as accumulation at G1 phase at 20 uM after 24 hrs by propidium iodide staining-based FACS flow cytometric analysis (reference value: 45%); assay type: functional; how it was run: as §1
HL-60 [3] = assay: Cell cycle arrest in human HL60 cells assessed as accumulation at G2 phase at 40 uM after 24 hrs by propidium iodide staining-based FACS flow cytometric analysis (reference value: 1%); assay type: functional; how it was run: as §1
HL-60 [4] = assay: Induction of apoptosis in human HL60 cells assessed as shrinkage of cell size at 20 to 40 uM after 24 hrs by fluorescence microscopic analysis; assay type: functional, cell-based
How it was run: (§3)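 After 24 h exposure, HL-60 cells were pelleted at 400g, washed twice in PBS and fixed in cold acetic acid–methanol (1:3) for 3 h on ice. They were spread on slides and dried overnight at room temperature. Staining used Hoechst 33258 (5 μg/mL in 0.45 M disodium phosphate/0.01 M citric acid/0.05% Tween 20) for 30 min at room temperature. Slides were mounted in PBS–glycerol and viewed by fluorescence microscopy at 30× for condensed nuclei and apoptotic bodies.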

HL-60 [5] = assay: Induction of mitochondrial membrane potential loss in human HL60 cells at 10 uM after 24 hrs by rhodamine-123 staining-based FACS flow cytometric analysis (reference value: 5%); assay type: functional
HL-60 [6] = assay: Induction of apoptosis in human HL60 cells assessed as vesicle formation at 10 to 40 uM after 24 hrs by phase contrast microscopic analysis; assay type: functional, cell-based
How it was run: (§4)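 HL-60 cells were exposed to the test concentrations for 24 h. Unstained cells were then photographed under phase-contrast microscopy to assess cellular morphology.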

HL-60 [7] = assay: Induction of mitochondrial membrane potential loss in human HL60 cells at 30 uM after 24 hrs by rhodamine-123 staining-based FACS flow cytometric analysis (reference value: 5%); assay type: functional
HL-60 [8] = assay: Cell cycle arrest in human HL60 cells assessed as accumulation at sub-G0 phase at 20 uM after 24 hrs by propidium iodide staining-based FACS flow cytometric analysis (reference value: 3%); assay type: functional; how it was run: as §1
HL-60 [9] = assay: Cell cycle arrest in human HL60 cells assessed as accumulation at sub-G0 phase at 10 uM after 24 hrs by propidium iodide staining-based FACS flow cytometric analysis (reference value: 3%); assay type: functional; how it was run: as §1
HL-60 [10] = assay: Cell cycle arrest in human HL60 cells assessed as accumulation at G2 phase at 30 uM after 24 hrs by propidium iodide staining-based FACS flow cytometric analysis (reference value: 1%); assay type: functional; how it was run: as §1
HL-60 [11] = assay: Cell cycle arrest in human HL60 cells assessed as accumulation at G1 phase at 40 uM after 24 hrs by propidium iodide staining-based FACS flow cytometric analysis (reference value: 45%); assay type: functional; how it was run: as §1
HL-60 [12] = assay: Cell cycle arrest in human HL60 cells assessed as accumulation at G2 phase at 20 uM after 24 hrs by propidium iodide staining-based FACS flow cytometric analysis (reference value: 1%); assay type: functional; how it was run: as §1
HL-60 [13] = assay: Cytotoxicity against human HL60 cells after 48 hrs by MTT assay; assay type: functional, cell-based; conditions: HL-60, 48 h; how it was run: as §2
HL-60 [14] = assay: Cell cycle arrest in human HL60 cells assessed as accumulation at sub-G0 phase at 30 uM after 24 hrs by propidium iodide staining-based FACS flow cytometric analysis (reference value: 3%); assay type: functional; how it was run: as §1
HL-60 [15] = assay: Cell cycle arrest in human HL60 cells assessed as accumulation at G2 phase at 10 uM after 24 hrs by propidium iodide staining-based FACS flow cytometric analysis (reference value: 1%); assay type: functional; how it was run: as §1
HL-60 [16] = assay: Cell cycle arrest in human HL60 cells assessed as accumulation at G1 phase at 10 uM after 24 hrs by propidium iodide staining-based FACS flow cytometric analysis (reference value: 45%); assay type: functional; how it was run: as §1
HL-60 [17] = assay: Cell cycle arrest in human HL60 cells assessed as accumulation at sub-G0 phase at 40 uM after 24 hrs by propidium iodide staining-based FACS flow cytometric analysis (reference value: 3%); assay type: functional; how it was run: as §1
HL-60 [18] = assay: Cell cycle arrest in human HL60 cells assessed as accumulation at S phase at 20 uM after 24 hrs by propidium iodide staining-based FACS flow cytometric analysis (reference value: 54%); assay type: functional; how it was run: as §1
HL-60 [19] = assay: Induction of mitochondrial membrane potential loss in human HL60 cells at 40 uM after 24 hrs by rhodamine-123 staining-based FACS flow cytometric analysis (reference value: 5%); assay type: functional
HL-60 [20] = assay: Induction of apoptosis in human HL60 cells assessed as cell wall deformation at 20 to 40 uM after 24 hrs by fluorescence microscopic analysis; assay type: functional, cell-based; how it was run: as §3
MIA PaCa-2 = assay: Cytotoxicity against human MIAPaCa2 cells after 48 hrs by MTT assay; assay type: functional, cell-based; conditions: MIA PaCa-2, 48 h; how it was run: as §2
HL-60 [21] = assay: Cell cycle arrest in human HL60 cells assessed as accumulation at S phase at 10 uM after 24 hrs by propidium iodide staining-based FACS flow cytometric analysis (reference value: 54%); assay type: functional; how it was run: as §1
HL-60 [22] = assay: Induction of apoptosis in human HL60 cells assessed as formation of scattered apoptotic bodies at 20 to 40 uM after 24 hrs by fluorescence microscopic analysis; assay type: functional, cell-based; how it was run: as §3
HL-60 [23] = assay: Cell cycle arrest in human HL60 cells assessed as accumulation at S phase at 30 uM after 24 hrs by propidium iodide staining-based FACS flow cytometric analysis (reference value: 54%); assay type: functional; how it was run: as §1
HL-60 [24] = assay: Induction of mitochondrial membrane potential loss in human HL60 cells at 20 uM after 24 hrs by rhodamine-123 staining-based FACS flow cytometric analysis (reference value: 5%); assay type: functional
HL-60 [25] = assay: Cell cycle arrest in human HL60 cells assessed as accumulation at G1 phase at 30 uM after 24 hrs by propidium iodide staining-based FACS flow cytometric analysis (reference value: 45%); assay type: functional; how it was run: as §1
HL-60 [26] = assay: Induction of apoptosis in human HL60 cells assessed as nuclear condensation at 20 to 40 uM after 24 hrs by fluorescence microscopic analysis; assay type: functional, cell-based; how it was run: as §3
HL-60 [27] = assay: Induction of apoptosis in human HL60 cells assessed as blebbing of cell wall at 10 to 40 uM after 24 hrs by phase contrast microscopic analysis; assay type: functional, cell-based; how it was run: as §4
PC-3 = assay: Cytotoxicity against human PC3 cells after 48 hrs by MTT assay; assay type: functional, cell-based; conditions: PC-3, 48 h; how it was run: as §2
COLO 205 = assay: Cytotoxicity against human COLO205 cells after 48 hrs by MTT assay; assay type: functional, cell-based; conditions: COLO 205, 48 h; how it was run: as §2
HL-60 [28] = assay: Cell cycle arrest in human HL60 cells assessed as accumulation at sub-G0 phase after 24 hrs by propidium iodide staining-based FACS flow cytometric analysis; assay type: functional
How it was run: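 HL-60 cells at 0.44 × 10^6/mL treated at 10, 20, 30 and 40 μM for 24 h. Collected at 400g, then fixed overnight in ice-cold 70% ethanol at 4 °C. RNase (0.2 mg/mL) at 37 °C for 1 h, then PI (10 μg/mL) for 30 min in the dark. Flow cytometry on 10 000 events, FL2-A vs FL2-W. Sub-G0 fraction taken as apoptotic.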

SMILES | Activity (HL-60 [1]) | IC50 (HepG2) | Activity (HL-60 [2]) | Activity (HL-60 [3]) | Activity (HL-60 [4]) | Activity (HL-60 [5]) | Activity (HL-60 [6]) | Activity (HL-60 [7]) | Activity (HL-60 [8]) | Activity (HL-60 [9]) | Activity (HL-60 [10]) | Activity (HL-60 [11]) | Activity (HL-60 [12]) | IC50 (HL-60 [13]) | Activity (HL-60 [14]) | Activity (HL-60 [15]) | Activity (HL-60 [16]) | IC50 (MIA PaCa-2) | IC50 (PC-3) | IC50 (COLO 205) | also measured
CC1(C)C=Cc2c(OCc3ccccc3)cc(O)c(C(=O)/C=C/c3ccccc3)c2O1 | 42% | > 20 µM | 45% | 12% | Active | 6% | Active | 38% | 9% | 3% | 8% | 46% | 8% | 15 µM | 39% | 6% | 40% | > 20 µM | > 20 µM | > 20 µM | Activity (HL-60 [17]): 83%; Activity (HL-60 [18]): 48%; Activity (HL-60 [19]): 68%; Activity (HL-60 [20]): Active; Activity (HL-60 [21]): 54%; Activity (HL-60 [22]): Active; Activity (HL-60 [23]): 49%; Activity (HL-60 [24]): 23%; Activity (HL-60 [25]): 43%; Activity (HL-60 [26]): Active; Activity (HL-60 [27]): Active
CC(=O)c1c(O)c(C)c(O)c(Cc2c(O)c(CC=C(C)C)c(O)c3c2O[C@H](c2ccccc2)CC3=O)c1O | 22% | > 20 µM | 78% | 18% | Active | 6% | Active | 25% | 26% | 14% | 7% | 60% | 4% | 16 µM | 29% | 5% | 75% | 9 µM | > 20 µM | > 20 µM | Activity (HL-60 [17]): 55%; Activity (HL-60 [18]): 18%; Activity (HL-60 [19]): 43%; Activity (HL-60 [20]): Active; Activity (HL-60 [21]): 20%; Activity (HL-60 [22]): Active; Activity (HL-60 [23]): 16%; Activity (HL-60 [24]): 12%; Activity (HL-60 [25]): 77%; Activity (HL-60 [26]): Active; Activity (HL-60 [27]): Active
CC(=O)c1c(O)c(C)c(O)c(Cc2c(O)c3c(c(C(=O)/C=C/c4ccccc4)c2O)OC(C)(C)C=C3)c1O [ROTTLERIN] | 63% | > 20 µM | 58% | 4% | Active | 18% | Active | 61% | 64% | 19.6% | 12% | 33% | 12% | 9 µM | 80% | 7% | 67% | 8 µM | > 20 µM | > 20 µM | Activity (HL-60 [17]): 84%; Activity (HL-60 [18]): 31%; Activity (HL-60 [19]): 89%; Activity (HL-60 [20]): Active; Activity (HL-60 [21]): 26%; Activity (HL-60 [22]): Active; Activity (HL-60 [23]): 46%; Activity (HL-60 [24]): 28%; Activity (HL-60 [25]): 42%; Activity (HL-60 [28]): Dose-dependent effect; Activity (HL-60 [26]): Active; Activity (HL-60 [27]): Active
CC[C@@]1(O)C(=O)OCc2c1cc1n(c2=O)Cc2cc3ccccc3nc2-1 [CAMPTOTHECIN] | – | 0.2 µM | – | – | – | – | – | – | – | – | – | – | – | 0.06 µM | – | – | – | 0.19 µM | 1.2 µM | 0.05 µM | –
